pIC50: −log10 of the molar value. Values after ≈ are worked out from the molar mass of the structure shown. Values belong to the compound of their own block, whether it stands above or below them.
Assays:
[1] = biological target: T1, Type-2 angiotensin II receptor (Homo sapiens, UniProt P50052); assay: Inhibition of AT2 receptor
T1 sequence (P50052 whole entry): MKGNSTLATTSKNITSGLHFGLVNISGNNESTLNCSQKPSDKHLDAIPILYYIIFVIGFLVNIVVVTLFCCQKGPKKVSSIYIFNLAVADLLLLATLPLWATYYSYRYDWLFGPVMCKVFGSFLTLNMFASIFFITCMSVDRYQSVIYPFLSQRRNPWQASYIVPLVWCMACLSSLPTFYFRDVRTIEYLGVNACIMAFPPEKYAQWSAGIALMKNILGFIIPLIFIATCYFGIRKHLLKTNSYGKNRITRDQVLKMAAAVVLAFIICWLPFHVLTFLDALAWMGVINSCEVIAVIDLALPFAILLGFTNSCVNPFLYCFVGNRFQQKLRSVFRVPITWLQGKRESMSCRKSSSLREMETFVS
How it was run: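 AT2 IC50 derived from four dose levels per compound, following a published protocol.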

[2] = test system: Enterococcus faecalis; assay: Antibacterial activity against Enterococcus faecalis C21560 in liquid culture by turbidity method; type: functional
How it was run: (§1)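 MIC is the lowest concentration giving 100% inhibition of bacterial growth in liquid culture, read by turbidity.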

[3] = test system: Streptococcus pneumoniae; assay: Antibacterial activity against Streptococcus pneumoniae CL2883 in liquid culture by turbidity method; type: functional; how it was run: as §1
[4] = test system: Staphylococcus aureus; assay: Antibacterial activity against Staphylococcus aureus infected in mouse model assessed as reduction of >= 2 log 10 cfu kidney burden; type: functional
How it was run: (§2)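 Systemic S. aureus infection mouse model (SATOA). Compounds were given iv; […]. Kidney bacterial burden (cfu) was compared with untreated control. ED99 is the dose giving a reduction of at least 2 log10 cfu in kidney burden.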

[5] = test system: Staphylococcus aureus; assay: Antibacterial activity against Staphylococcus aureus MB2865 in liquid culture by turbidity method; type: functional; how it was run: as §1
[6] = test system: Staphylococcus aureus; assay: Antibacterial activity against Staphylococcus aureus infected iv bid dosed mouse model assessed as reduction of colony forming unit in kidney; type: functional; how it was run: as §2
[7] = biological target: T2, Cytochrome P450 2C8 (Homo sapiens, UniProt P10632); assay: Inhibition of CYP2C8; type: ADME
T2 sequence (P10632 whole entry): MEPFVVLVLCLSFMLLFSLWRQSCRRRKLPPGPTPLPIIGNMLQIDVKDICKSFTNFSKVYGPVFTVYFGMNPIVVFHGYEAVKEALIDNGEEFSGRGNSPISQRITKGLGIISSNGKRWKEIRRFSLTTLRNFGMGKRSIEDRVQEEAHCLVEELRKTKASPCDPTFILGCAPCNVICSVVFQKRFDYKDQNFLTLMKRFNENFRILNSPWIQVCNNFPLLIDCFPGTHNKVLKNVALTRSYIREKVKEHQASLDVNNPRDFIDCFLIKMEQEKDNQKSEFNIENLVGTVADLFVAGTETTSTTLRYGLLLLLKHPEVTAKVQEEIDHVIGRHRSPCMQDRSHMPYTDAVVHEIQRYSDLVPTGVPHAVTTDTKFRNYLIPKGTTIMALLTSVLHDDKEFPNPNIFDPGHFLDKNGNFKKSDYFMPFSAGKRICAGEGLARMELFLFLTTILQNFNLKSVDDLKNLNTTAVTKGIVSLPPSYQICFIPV

[8] = Terminal half life in dog at 1 mg/kg, iv; type: ADME, organism-based, Canis lupus familiaris; parameters: dose 1 mg/kg, route intravenous; conditions: in vivo, read-out: beta t1/2 (converted)
How it was run: (§3)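 Single iv dose of 1 mg/kg in EtOH/PEG400/H2O (10:15:75). Clearance was measured in plasma, with steady-state volume of distribution and terminal half-life derived.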

[9] = Plasma clearance in rat at 1 mg/kg, iv; type: ADME, organism-based; parameters: dose 1 mg/kg, route intravenous; how it was run: as §3
[10] = biological target: T3, Cytochrome P450 1A2 (Homo sapiens, UniProt P05177); assay: Inhibition of CYP1A2; type: ADME
T3 sequence (P05177 whole entry): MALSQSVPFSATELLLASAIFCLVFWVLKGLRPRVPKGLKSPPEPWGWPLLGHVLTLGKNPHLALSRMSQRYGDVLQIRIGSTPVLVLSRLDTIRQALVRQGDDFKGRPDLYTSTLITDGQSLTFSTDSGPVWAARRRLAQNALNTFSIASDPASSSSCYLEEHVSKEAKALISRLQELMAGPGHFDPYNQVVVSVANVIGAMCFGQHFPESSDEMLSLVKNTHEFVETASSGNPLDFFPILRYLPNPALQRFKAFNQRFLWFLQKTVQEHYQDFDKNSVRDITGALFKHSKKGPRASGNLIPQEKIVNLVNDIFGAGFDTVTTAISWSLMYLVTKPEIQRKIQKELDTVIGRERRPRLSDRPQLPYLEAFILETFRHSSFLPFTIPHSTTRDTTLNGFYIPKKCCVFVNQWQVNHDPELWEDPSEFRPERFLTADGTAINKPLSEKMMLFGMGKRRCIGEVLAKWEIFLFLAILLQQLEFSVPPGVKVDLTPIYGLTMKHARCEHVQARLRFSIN

[11] = biological target: Cytochrome P450 2C9 (Homo sapiens, UniProt P11712); assay: Inhibition of CYP2C9; type: ADME
Sequence of Cytochrome P450 2C9 (P11712 whole entry): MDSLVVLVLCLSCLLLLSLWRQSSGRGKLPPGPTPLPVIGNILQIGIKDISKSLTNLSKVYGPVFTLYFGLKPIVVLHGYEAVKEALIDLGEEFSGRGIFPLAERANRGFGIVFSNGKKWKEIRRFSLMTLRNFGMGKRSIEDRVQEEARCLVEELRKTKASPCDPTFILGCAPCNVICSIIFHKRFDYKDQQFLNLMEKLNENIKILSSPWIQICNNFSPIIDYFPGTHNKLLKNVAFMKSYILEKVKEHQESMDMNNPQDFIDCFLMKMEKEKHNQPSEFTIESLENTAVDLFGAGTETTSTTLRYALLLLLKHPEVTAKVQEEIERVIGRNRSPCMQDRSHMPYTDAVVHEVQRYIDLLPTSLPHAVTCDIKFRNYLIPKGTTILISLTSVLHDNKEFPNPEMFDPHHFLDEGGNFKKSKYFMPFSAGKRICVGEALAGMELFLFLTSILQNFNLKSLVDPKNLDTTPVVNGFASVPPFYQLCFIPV

[12] = Terminal half life in mouse at 1 mg/kg, iv; type: ADME, organism-based; parameters: dose 1 mg/kg, route intravenous; conditions: in vivo, read-out: beta t1/2 (converted); how it was run: as §3
[13] = biological target: Cytochrome P450 2D6 (Homo sapiens, UniProt P10635); assay: Inhibition of CYP2D6; type: ADME
Sequence of Cytochrome P450 2D6 (P10635 whole entry): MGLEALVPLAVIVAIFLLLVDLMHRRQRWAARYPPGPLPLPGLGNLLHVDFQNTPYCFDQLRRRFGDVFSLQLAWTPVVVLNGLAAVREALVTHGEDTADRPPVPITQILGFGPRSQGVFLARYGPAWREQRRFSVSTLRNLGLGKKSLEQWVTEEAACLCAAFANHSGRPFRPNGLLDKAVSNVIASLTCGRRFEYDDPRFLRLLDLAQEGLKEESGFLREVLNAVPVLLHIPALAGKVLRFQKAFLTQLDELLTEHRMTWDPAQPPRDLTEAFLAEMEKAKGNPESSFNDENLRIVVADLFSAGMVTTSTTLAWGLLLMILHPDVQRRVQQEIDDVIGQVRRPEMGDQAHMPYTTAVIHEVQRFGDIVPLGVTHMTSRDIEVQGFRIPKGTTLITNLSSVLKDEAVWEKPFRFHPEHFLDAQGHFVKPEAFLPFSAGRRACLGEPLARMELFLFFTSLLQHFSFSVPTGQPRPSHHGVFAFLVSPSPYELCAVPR

[14] = test system: Staphylococcus aureus; assay: Antibacterial activity against methicillin-resistant Staphylococcus aureus COL infected mouse thigh model assessed as reduction of bacterial load at 1 mg/kg, iv, bid after 24 hrs; type: functional
How it was run: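 Mouse MRSA COL thigh infection, 4 mice per group. Test article given intravenously, 0.2 ml, twice daily. Thighs harvested aseptically 24 h after challenge. Bacterial load compared with untreated controls as log reduction over 24 h.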

[15] = test system: Enterococcus; assay: Antibacterial activity against vancomycin-resistant Enterococcus; type: functional
How it was run: (§4)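 MIC taken as the lowest concentration giving 100% inhibition of bacterial growth in liquid culture, judged by turbidity.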

[16] = biological target: T4, Nuclear receptor subfamily 1 group I member 2 (Homo sapiens, UniProt O75469); assay: Activity at human PXR
T4 sequence (O75469 whole entry): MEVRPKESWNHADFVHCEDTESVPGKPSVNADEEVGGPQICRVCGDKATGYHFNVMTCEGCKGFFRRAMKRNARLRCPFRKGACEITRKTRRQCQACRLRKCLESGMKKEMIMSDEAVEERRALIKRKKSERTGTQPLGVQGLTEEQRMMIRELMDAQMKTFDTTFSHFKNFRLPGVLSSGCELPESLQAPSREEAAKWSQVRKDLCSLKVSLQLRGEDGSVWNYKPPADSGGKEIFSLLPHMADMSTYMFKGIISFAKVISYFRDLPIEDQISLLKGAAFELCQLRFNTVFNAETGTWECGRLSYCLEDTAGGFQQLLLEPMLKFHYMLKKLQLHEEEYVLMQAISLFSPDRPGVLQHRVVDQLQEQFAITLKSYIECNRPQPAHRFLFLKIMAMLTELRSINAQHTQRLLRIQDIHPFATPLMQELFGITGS

[17] = biological target: Cytochrome P450 2C19 (Homo sapiens, UniProt P33261); assay: Inhibition of CYP2C19; type: ADME
Sequence of Cytochrome P450 2C19 (P33261 whole entry): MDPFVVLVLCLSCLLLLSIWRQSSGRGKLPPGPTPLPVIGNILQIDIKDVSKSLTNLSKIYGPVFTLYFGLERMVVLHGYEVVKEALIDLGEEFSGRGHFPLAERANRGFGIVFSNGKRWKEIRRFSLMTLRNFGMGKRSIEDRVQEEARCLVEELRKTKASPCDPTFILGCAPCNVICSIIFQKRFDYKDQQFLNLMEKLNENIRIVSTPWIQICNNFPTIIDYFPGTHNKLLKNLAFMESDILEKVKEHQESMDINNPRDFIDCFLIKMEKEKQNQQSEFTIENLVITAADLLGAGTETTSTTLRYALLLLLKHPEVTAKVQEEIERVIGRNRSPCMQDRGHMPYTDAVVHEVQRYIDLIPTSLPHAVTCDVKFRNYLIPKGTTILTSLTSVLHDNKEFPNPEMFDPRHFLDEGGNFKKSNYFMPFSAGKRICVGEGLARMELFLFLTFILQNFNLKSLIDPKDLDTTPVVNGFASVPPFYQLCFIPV

[18] = test system: Staphylococcus aureus; assay: Antibacterial activity against methicillin-resistant Staphylococcus aureus; type: functional; how it was run: as §4
[19] = Terminal half life in rat at 1 mg/kg, iv; type: ADME, organism-based; parameters: dose 1 mg/kg, route intravenous; conditions: in vivo, read-out: beta t1/2 (converted); how it was run: as §3
[20] = Volume of distribution in steady state in rat at 1 mg/kg, iv; type: ADME, organism-based; parameters: dose 1 mg/kg, route intravenous; conditions: in vivo, read-out: Vdss; how it was run: as §3
[21] = Volume of distribution in steady state in monkey at 1 mg/kg, iv; type: ADME, organism-based, Macaca mulatta; parameters: dose 1 mg/kg, route intravenous; conditions: rhesus monkey, in vivo, read-out: Vdss; how it was run: as §3
[22] = Volume of distribution in steady state in dog at 1 mg/kg, iv; type: ADME, organism-based, Canis lupus familiaris; parameters: dose 1 mg/kg, route intravenous; conditions: in vivo, read-out: Vdss; how it was run: as §3
[23] = Volume of distribution in steady state in mouse at 1 mg/kg, iv; type: ADME, organism-based; parameters: dose 1 mg/kg, route intravenous; conditions: in vivo, read-out: Vdss; how it was run: as §3
[24] = Terminal half life in monkey at 1 mg/kg, iv; type: ADME, organism-based, Macaca mulatta; parameters: dose 1 mg/kg, route intravenous; conditions: rhesus monkey, in vivo, read-out: beta t1/2 (converted); how it was run: as §3
[25] = Plasma clearance in monkey at 1 mg/kg, iv; type: ADME, organism-based, Macaca mulatta; parameters: dose 1 mg/kg, route intravenous; conditions: rhesus monkey; how it was run: as §3
[26] = biological target: Cytochrome P450 3A4 (Homo sapiens, UniProt P08684); assay: Inhibition of CYP3A4; type: ADME
Sequence of Cytochrome P450 3A4 (P08684 whole entry): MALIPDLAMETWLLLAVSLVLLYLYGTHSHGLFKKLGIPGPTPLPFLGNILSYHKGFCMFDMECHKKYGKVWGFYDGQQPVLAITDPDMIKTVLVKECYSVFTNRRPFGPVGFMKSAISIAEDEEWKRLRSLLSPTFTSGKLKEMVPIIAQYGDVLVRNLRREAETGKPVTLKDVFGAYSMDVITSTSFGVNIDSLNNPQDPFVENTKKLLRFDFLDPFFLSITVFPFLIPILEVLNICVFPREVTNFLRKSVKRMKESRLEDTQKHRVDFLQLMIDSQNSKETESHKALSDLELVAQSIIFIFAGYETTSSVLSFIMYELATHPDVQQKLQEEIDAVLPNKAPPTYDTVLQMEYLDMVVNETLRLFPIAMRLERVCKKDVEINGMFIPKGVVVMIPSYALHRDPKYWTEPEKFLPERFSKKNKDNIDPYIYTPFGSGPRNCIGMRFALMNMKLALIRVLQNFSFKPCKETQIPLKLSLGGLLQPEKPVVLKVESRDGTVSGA

[27] = Plasma clearance in dog at 1 mg/kg, iv; type: ADME, organism-based, Canis lupus familiaris; parameters: dose 1 mg/kg, route intravenous; how it was run: as §3
[28] = Solubility in water at pH 3.4; type: physicochemical
How it was run: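 Amorphous powders from lyophilized material, as TFA salts; aqueous solubility measured by nephelometry.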

pIC50 [1]: 6.99
MIC [2]: 0.06 µg/mL (≈ 0.0413 µM)
MIC [3]: 0.015 µg/mL (≈ 0.0103 µM)
MIC [5]: 0.06 µg/mL (≈ 0.0413 µM)
Structure (SMILES): CO/C(C)=C1/NC(=O)[C@H]([C@@H](C)O)NC(=O)c2csc(n2)-c2cc(O)c(-c3nc(C(=O)N4CCN(C)CC4)cs3)nc2-c2csc(n2)[C@@H]2COC(=O)c3c4c5c(cccc5n3O)COC(=O)[C@@H](O[C@H]3C[C@](C)(O)[C@H](N(C)C)[C@H](C)O3)[C@@H](OC4)[C@H](NC(=O)c3csc1n3)c1nc(cs1)C(=O)N2
ED99 [4]: 0.24 mg/kg

Structure (SMILES): CO/C(C)=C1/NC(=O)[C@H]([C@@H](C)O)NC(=O)c2csc(n2)-c2cc(OC)c(-c3nc(C(=O)NCCCN4CCOCC4)cs3)nc2-c2csc(n2)[C@@H]2COC(=O)c3c4c5c(cccc5n3O)COC(=O)[C@@H](O[C@H]3C[C@](C)(O)[C@H](N(C)C)[C@H](C)O3)[C@@H](OC4)[C@H](NC(=O)c3csc1n3)c1nc(cs1)C(=O)N2
ED99 [6]: 0.27 mg/kg
pIC50 [1]: 5.29
pIC50 [7]: 4.15
half-life [8]: 5.4 h
clearance [9]: 51.3 mL/min/kg
pIC50 [10]: ≤ 4.00
pIC50 [11]: ≤ 4.00
half-life [12]: 5 h
pIC50 [13]: ≤ 4.00
Activity [14]: 1.22
MIC [15]: 0.06 µg/mL (≈ 0.0397 µM)
Activity [16]: Not Active
pIC50 [17]: ≤ 4.00
MIC [18]: 0.00095 µg/mL (≈ 0.000629 µM)
half-life [19]: 6.4 h
Vd [20]: 15.5 L/kg
Vd [21]: 1.2 L/kg
Vd [22]: 3.3 L/kg
Vd [23]: 18.7 L/kg
half-life [24]: 6.5 h
clearance [25]: 15 mL/min/kg
pIC50 [26]: ≤ 4.00
clearance [27]: 15.6 mL/min/kg
MIC [5]: 0.01 µg/mL (≈ 0.00662 µM)

pIC50 [1]: 6.07
MIC [5]: 0.09 µg/mL (≈ 0.0591 µM)
Structure (SMILES): CO/C(C)=C1/NC(=O)[C@H]([C@@H](C)O)NC(=O)c2csc(n2)-c2cc(OC)c(-c3nc(C(=O)NCCCN4CCN(C)CC4)cs3)nc2-c2csc(n2)[C@@H]2COC(=O)c3c4c5c(cccc5n3O)COC(=O)[C@@H](O[C@H]3C[C@](C)(O)[C@H](N(C)C)[C@H](C)O3)[C@@H](OC4)[C@H](NC(=O)c3csc1n3)c1nc(cs1)C(=O)N2

Structure (SMILES): CO/C(C)=C1/NC(=O)[C@H]([C@@H](C)O)NC(=O)c2csc(n2)-c2cc(OC)c(-c3nc(C(=O)NCCCN4CCOCC4)cs3)nc2-c2csc(n2)[C@@H]2COC(=O)c3c4c5c(cccc5n3O)COC(=O)[C@@H](O[C@H]3C[C@](C)(O)[C@H](N(C)C)[C@H](C)O3)[C@@H](OC4)[C@H](NC(=O)c3csc1n3)c1nc(cs1)C(=O)N2.Cl
solubility [28]: 68 mg/mL

pIC50 [1]: 7.11
MIC [2]: 0.09 µg/mL (≈ 0.0601 µM)
MIC [3]: 0.00059 µg/mL (≈ 0.000394 µM)
MIC [5]: 0.019 µg/mL (≈ 0.0127 µM)
Structure (SMILES): CO/C(C)=C1/NC(=O)[C@H]([C@@H](C)O)NC(=O)c2csc(n2)-c2cc(O)c(-c3nc(C(=O)NCCNC(=O)CN(C)C)cs3)nc2-c2csc(n2)[C@@H]2COC(=O)c3c4c5c(cccc5n3O)COC(=O)[C@@H](O[C@H]3C[C@](C)(O)[C@H](N(C)C)[C@H](C)O3)[C@@H](OC4)[C@H](NC(=O)c3csc1n3)c1nc(cs1)C(=O)N2
ED99 [4]: 0.2 mg/kg

From ChEMBL document CHEMBL1136943, “Nocathiacin analogs: Synthesis and antibacterial activity of novel water-soluble amides” (Bioorg Med Chem Lett, 2009)
